Reference: ChEMBL document CHEMBL4311956, “A Qualified Success: Discovery of a New Series of ATAD2 Bromodomain Inhibitors with a Novel Binding Mode Using High-Throughput Screening and Hit Qualification” (J Med Chem, 2019)

Columns and labels:
[1] = molecular target: Bromodomain testis-specific protein (Homo sapiens, UniProt Q58F21, Y66A); experiment: Displacement of Alexa Fluor 647 labelled ligand from His6/FLAG-tagged TEV fused BRDT BD2(1 to 397 residues)/[…] mutant (unknown origin) after 30 mins by TR-FRET assay
In short: (§1)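 BET selectivity by TR-FRET fluoroligand displacement. Uses tandem BET bromodomain constructs carrying a mutation in the non-assayed bromodomain.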

Homo sapiens [2] = species: Homo sapiens; experiment: (§2) Selectivity ratio, ratio of inhibition of CECR2 (unknown origin) to displacement of SGRG-K(Ac)-GG-K(Ac)-GLG-K(Ac)-GGAKRHRKV-biotin) from His6/FLAG-tagged TEV fused ATAD2 bromodomain (981 to 1121 residues) expressed in Escherichia coli BL21(DE3) cells
Homo sapiens [3] = species: Homo sapiens; experiment: Selectivity ratio, ratio of inhibition of TAF1 BD2 (unknown origin) to Displacement of biotinylated H4 peptide from ATAD2B bromodomain (unknown origin) by TR-FRET assay
[4] = molecular target: Bromodomain-containing protein 7 (Homo sapiens, UniProt Q9NPI1); experiment: Inhibition of BRD7 (unknown origin) by TR-FRET assay
[5] = molecular target: Bromodomain-containing protein 2 (Homo sapiens, UniProt P25440, Y113A); experiment: Displacement of Alexa Fluor 647 labelled ligand from His6-tagged BRD2 BD2 (1 to 473 residues)/BD1 Y113A mutant (unknown origin) after 30 mins by TR-FRET assay; in short: as §1
[6] = molecular target: Bromodomain-containing protein 9 (Homo sapiens, UniProt Q9H8M2); experiment: Inhibition of BRD9 (unknown origin) by TR-FRET assay
Homo sapiens [7] = species: Homo sapiens; experiment: as §2, with “displacement” for “inhibition”, “Alexa Fluor 647 labelled ligand from His6-tagged BRD4 BD1 (1 to 477 residues)/BD2 Y390A mutant” for “CECR2”
[8] = molecular target: Transcription initiation factor TFIID subunit 1 (Homo sapiens, UniProt P21675); experiment: Inhibition of TAF1 BD2 (unknown origin) by TR-FRET assay
[9] = molecular target: T1, ATPase family AAA domain-containing protein 2 (Homo sapiens, UniProt Q6PL18); experiment: Displacement of SGRG-K(Ac)-GG-K(Ac)-GLG-K(Ac)-GGAKRHRKV-biotin) from His6/FLAG-tagged TEV fused ATAD2 bromodomain (981 to 1121 residues) (unknown origin) expressed in Escherichia coli BL21(DE3) cells after 30 mins by TR-FRET assay
T1 sequence (Q6PL18 whole entry): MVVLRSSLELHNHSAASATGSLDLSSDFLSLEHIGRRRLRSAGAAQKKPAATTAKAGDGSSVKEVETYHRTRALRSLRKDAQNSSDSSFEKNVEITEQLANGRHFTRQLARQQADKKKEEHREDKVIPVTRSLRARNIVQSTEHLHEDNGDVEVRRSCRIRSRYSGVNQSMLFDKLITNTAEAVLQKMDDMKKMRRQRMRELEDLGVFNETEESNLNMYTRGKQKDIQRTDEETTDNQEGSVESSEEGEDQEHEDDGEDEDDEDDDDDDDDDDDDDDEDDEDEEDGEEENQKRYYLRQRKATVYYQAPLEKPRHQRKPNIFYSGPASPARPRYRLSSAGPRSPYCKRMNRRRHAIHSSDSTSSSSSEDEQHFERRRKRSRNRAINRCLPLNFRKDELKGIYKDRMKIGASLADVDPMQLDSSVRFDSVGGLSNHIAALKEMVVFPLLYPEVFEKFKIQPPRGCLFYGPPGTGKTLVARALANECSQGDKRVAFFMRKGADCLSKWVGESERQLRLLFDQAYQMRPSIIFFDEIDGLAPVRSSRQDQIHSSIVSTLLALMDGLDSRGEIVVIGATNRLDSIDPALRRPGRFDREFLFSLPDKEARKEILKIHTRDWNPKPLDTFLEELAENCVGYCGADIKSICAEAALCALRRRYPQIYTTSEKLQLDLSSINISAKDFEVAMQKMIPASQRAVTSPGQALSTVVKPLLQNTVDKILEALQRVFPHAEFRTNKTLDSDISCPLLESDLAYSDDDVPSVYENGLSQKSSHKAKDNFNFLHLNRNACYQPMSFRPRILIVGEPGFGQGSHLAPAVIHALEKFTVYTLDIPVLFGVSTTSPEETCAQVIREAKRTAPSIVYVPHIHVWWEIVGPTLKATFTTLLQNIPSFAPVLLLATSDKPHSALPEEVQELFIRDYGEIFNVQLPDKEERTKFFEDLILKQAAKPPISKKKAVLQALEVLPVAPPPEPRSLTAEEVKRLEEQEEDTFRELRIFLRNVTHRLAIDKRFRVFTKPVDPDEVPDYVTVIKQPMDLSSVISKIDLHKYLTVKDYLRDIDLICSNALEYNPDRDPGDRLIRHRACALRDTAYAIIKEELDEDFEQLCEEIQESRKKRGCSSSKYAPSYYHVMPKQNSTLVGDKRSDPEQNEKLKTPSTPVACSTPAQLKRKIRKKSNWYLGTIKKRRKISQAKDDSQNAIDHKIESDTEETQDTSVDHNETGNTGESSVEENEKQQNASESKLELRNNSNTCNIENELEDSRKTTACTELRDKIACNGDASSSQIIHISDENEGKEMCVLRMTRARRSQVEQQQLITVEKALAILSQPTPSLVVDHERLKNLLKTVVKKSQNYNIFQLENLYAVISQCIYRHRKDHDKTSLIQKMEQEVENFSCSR

[10] = molecular target: Bromodomain-containing protein 4 (Homo sapiens, UniProt O60885, Y97A); experiment: Displacement of Alexa Fluor 647 labelled ligand from His6-tagged BRD4 BD2 (1 to 477 residues)/BD1 Y97A mutant (unknown origin) after 30 mins by TR-FRET assay; in short: as §1
Peregrin = Peregrin (Homo sapiens, UniProt P55201); experiment: Inhibition of BRPF1 (unknown origin) by TR-FRET assay
Homo sapiens [11] = species: Homo sapiens; experiment: Selectivity ratio, ratio of inhibition of BRPF3 (unknown origin) to Displacement of biotinylated H4 peptide from ATAD2B bromodomain (unknown origin) by TR-FRET assay
CREB-binding protein = CREB-binding protein (Homo sapiens, UniProt Q92793); experiment: Inhibition of CREBBP (unknown origin) by TR-FRET assay
[12] = molecular target: Bromodomain and PHD finger-containing protein 3 (Homo sapiens, UniProt Q9ULD4); experiment: Inhibition of BRPF3 (unknown origin) by TR-FRET assay
Homo sapiens [13] = species: Homo sapiens; experiment: Selectivity ratio, ratio of inhibition of BRPF3 (unknown origin) to displacement of SGRG-K(Ac)-GG-K(Ac)-GLG-K(Ac)-GGAKRHRKV-biotin) from His6/FLAG-tagged TEV fused ATAD2 bromodomain (981 to 1121 residues) expressed in Escherichia coli BL21(DE3) cells
[14] = molecular target: Chromatin remodeling regulator CECR2 (Homo sapiens, UniProt Q9BXF3); experiment: Inhibition of CECR2 (unknown origin) by TR-FRET assay
[15] = molecular target: Nucleosome-remodeling factor subunit BPTF (Homo sapiens, UniProt Q12830); experiment: Inhibition of BPTF (unknown origin) by TR-FRET assay

Chain of Bromodomain-containing protein 9 (Q9H8M2 whole entry, the tested form may be a part): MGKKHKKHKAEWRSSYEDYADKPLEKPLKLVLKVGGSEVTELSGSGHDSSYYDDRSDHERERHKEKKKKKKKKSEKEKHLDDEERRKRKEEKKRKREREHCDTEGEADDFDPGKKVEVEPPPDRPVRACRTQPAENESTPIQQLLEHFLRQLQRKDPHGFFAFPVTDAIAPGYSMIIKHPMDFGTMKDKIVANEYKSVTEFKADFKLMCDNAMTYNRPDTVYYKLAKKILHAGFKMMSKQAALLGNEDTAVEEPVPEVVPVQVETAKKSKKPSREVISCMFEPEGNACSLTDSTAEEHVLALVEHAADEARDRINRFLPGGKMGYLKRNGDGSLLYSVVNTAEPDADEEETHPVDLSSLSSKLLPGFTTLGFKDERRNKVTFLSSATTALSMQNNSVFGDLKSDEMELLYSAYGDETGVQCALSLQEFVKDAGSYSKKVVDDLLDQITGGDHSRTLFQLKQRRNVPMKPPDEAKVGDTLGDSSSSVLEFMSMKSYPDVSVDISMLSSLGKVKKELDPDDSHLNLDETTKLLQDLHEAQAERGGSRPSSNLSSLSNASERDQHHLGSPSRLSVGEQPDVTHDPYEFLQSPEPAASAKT
Chain of CREB-binding protein (Q92793 whole entry): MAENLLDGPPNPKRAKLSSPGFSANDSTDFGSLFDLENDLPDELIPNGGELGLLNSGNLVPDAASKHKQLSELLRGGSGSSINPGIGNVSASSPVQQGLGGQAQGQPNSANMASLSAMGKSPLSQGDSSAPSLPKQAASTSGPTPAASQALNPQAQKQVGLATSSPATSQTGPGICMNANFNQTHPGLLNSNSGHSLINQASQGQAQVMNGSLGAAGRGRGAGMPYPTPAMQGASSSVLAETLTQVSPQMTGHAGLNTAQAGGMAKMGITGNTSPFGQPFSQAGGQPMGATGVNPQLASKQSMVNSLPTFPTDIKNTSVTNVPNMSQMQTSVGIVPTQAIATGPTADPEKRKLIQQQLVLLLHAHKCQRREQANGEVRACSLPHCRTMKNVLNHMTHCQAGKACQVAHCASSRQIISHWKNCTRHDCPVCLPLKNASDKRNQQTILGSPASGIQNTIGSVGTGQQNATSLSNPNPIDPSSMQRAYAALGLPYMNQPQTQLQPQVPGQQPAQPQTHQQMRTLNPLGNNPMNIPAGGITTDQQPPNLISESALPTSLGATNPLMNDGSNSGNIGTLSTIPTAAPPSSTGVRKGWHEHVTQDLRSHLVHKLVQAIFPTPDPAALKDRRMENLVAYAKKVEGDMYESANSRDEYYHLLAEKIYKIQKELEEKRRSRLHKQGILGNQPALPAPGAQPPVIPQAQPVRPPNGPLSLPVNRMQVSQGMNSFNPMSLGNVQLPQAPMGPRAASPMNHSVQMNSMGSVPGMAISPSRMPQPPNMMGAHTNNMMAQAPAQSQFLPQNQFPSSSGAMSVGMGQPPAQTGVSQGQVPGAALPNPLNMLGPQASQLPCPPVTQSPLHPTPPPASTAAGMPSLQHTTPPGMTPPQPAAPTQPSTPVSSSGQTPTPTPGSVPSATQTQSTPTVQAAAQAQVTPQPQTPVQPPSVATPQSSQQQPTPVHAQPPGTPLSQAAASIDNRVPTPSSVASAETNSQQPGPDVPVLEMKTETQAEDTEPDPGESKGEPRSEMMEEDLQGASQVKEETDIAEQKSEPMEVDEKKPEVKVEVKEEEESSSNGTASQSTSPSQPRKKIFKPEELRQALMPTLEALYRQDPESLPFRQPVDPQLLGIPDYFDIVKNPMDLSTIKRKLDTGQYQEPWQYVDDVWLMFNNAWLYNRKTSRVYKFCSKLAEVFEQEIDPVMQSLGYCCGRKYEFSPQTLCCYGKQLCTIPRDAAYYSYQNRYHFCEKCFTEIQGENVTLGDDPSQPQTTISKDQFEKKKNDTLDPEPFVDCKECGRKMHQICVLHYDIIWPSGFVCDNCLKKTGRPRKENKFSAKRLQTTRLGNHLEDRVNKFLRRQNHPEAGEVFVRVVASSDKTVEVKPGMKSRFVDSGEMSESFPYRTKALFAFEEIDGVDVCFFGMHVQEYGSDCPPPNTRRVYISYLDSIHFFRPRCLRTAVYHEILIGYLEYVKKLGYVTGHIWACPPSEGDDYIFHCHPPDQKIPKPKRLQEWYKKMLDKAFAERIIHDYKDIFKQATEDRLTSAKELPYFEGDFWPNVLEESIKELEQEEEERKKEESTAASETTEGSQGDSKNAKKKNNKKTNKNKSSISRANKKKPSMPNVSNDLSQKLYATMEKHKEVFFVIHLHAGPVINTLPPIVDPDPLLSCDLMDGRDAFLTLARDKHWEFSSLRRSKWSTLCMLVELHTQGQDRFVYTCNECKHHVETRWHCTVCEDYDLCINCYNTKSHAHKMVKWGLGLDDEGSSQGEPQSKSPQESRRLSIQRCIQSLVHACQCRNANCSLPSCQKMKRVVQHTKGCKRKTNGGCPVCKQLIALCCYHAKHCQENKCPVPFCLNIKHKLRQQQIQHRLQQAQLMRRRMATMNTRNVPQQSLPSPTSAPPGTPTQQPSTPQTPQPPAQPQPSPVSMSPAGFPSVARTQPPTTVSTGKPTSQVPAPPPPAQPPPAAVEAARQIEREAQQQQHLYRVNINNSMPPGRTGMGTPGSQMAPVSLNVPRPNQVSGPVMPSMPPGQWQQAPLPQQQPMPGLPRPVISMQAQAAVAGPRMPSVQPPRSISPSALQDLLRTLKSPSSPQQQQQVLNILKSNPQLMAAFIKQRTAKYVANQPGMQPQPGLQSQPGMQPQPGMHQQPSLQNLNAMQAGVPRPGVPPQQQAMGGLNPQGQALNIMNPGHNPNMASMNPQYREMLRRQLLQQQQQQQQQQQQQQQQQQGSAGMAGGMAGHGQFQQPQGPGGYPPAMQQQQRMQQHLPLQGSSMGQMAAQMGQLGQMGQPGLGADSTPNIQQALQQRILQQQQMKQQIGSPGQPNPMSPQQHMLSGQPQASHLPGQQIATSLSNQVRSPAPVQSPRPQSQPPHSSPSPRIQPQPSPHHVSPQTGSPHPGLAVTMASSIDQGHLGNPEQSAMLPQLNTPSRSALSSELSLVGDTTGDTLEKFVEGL
Chain of Chromatin remodeling regulator CECR2 (Q9BXF3 whole entry): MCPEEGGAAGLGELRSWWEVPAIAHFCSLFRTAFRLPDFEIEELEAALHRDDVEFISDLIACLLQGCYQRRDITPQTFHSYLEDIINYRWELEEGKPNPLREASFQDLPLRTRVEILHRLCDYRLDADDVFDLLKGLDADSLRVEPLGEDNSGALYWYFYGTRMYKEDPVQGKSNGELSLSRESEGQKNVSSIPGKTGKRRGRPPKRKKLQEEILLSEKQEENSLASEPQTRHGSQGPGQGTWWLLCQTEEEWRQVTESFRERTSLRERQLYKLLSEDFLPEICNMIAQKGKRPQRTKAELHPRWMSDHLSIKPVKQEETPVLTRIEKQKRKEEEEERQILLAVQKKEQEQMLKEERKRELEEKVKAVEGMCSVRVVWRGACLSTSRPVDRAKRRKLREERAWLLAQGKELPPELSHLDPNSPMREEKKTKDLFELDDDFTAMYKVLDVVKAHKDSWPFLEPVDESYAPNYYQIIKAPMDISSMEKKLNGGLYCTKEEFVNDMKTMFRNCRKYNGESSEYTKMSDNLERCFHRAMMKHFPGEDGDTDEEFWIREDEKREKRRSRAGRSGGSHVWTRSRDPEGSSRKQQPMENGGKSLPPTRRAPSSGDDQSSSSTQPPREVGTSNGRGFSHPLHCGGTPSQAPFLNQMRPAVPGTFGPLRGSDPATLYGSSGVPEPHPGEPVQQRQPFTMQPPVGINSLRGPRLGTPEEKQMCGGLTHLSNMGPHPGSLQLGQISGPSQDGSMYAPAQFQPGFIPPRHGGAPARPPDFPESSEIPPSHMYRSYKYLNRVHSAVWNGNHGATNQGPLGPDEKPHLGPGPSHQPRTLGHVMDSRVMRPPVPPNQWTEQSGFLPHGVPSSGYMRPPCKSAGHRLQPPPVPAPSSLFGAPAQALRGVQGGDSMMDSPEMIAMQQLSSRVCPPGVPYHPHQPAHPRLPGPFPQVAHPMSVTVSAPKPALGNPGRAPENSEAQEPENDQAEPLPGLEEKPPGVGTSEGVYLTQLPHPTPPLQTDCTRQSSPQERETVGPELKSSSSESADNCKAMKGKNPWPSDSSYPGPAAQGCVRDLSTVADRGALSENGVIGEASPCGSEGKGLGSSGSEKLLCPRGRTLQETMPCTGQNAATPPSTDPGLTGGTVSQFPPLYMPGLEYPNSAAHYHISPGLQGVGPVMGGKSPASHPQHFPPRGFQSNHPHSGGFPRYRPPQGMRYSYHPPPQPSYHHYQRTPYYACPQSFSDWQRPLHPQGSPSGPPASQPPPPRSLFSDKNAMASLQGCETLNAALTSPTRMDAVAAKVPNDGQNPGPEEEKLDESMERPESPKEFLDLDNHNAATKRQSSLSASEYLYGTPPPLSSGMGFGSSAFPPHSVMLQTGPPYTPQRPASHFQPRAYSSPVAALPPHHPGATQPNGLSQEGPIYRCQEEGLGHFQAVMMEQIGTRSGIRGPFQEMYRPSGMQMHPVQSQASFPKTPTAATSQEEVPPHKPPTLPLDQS

CC1(C2CC2)NC(=O)N(CC(=O)Nc2ccc(Br)c(S(=O)(=O)N3CCCCC3)c2)C1=O (racemic) showed an IC50 [1] of 15.8 µM, a Selectivity ratio (Homo sapiens [2]) of over 10 and a Selectivity ratio (Homo sapiens [3]) of over 10. For the same compound, the IC50 [4] was 63.1 µM, the IC50 [5] was 20 µM and the IC50 [6] was over 50.1 µM. For the same compound, the Selectivity ratio (Homo sapiens [7]) was over 100, the IC50 [8] was 3.98 µM and the IC50 [9] was 0.316 µM. The IC50 [10] was 20 µM, the IC50 (Peregrin) was over 100 µM and the Selectivity ratio (Homo sapiens [11]) was over 10. It also gave an IC50 (CREB-binding protein) of over 100 µM, an IC50 [12] of 10 µM and a Selectivity ratio (Homo sapiens [13]) of over 10. The IC50 [14] was 2.51 µM and the IC50 [15] was 63.1 µM.
